The species named for data set [1] is Mus musculus. Nature of the data set: MED(minimum effective dose) against P388 lymphocytic leukemia in mice; this dose produced T/C greater than the threshold value of 125. The data set is classed as functional. On the set-up: unit: mg/kg. In short, it runs like this: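 P388 leukemia implanted ip in mice, treated on a QD1 × 9 schedule under NCI Developmental Therapeutics Program protocols. Minimum effective dose (mg/kg) taken as the lowest dose giving T/C, as survival of treated versus control animals × 100, above the threshold of 125.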

The species entered for data set [2] is Mus musculus. Nature of the data set: Compound was evaluated for the antitumor activity against P388 lymphocytic leukemia in mice; T/C = (days test animal live/days control animals live x100). The data set is classed as functional. In short, it runs like this:
(§1)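 P388 lymphocytic leukemia implanted ip in mice, run to NCI Developmental Therapeutics Program protocols. Treatment given on a QD1 × 9 schedule. T/C = median survival time of treated animals / median survival time of untreated controls × 100. Value reported at the dose level giving the highest T/C. Activity requires duplicate tests with T/C ≥ 120%; a reproducible T/C ≥ 175% counts as significant.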

Data set [3] in a line: (§2) Lethal dose after the intraperitoneal injection in a group of 10 mice. The data set is classed as toxicity, organism-based. The following applies: mouse, in vivo, ip. In short, it runs like this:
(§3)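 NIH general purpose mice (ca. 20 g) were given a single ip injection in an Emulphor EL-620 mixture. Groups of 10 were used at each of usually at least five dose levels. One set of 10 mice received the emulphor mixture alone as a control for each compound. Survivors were counted 7 days after injection, and LD50 (mg/kg) with 95% confidence interval was derived by probit analysis.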

The species named for data set [4] is Mus musculus. Briefly: Antitumor activity against P388 lymphocytic leukemia in mice. The data set is classed as functional. In short, it runs like this: as §1
Data set [5] has as its system Mus musculus. The data set is described as §2. As to conditions: in vivo, ip. The format is toxicity, organism-based. In short, it runs like this:
as §3

For data set [6], the species on record is Mus musculus. Briefly: Compound was evaluated for the antitumor activity against P388 lymphocytic leukemia in mice. The data set is classed as functional. In short, it runs like this:
as §1

The species entered for data set [7] is Mus musculus. Nature of the data set: Compound was evaluated for the antitumor activity against P388 lymphocytic leukemia in mice; T/C = days test animal live/days control animals live x100. The data set is classed as functional. In short, it runs like this:
as §1

Data set [8] is filed under the species Mus musculus. Nature of the data set: Compound was evaluated for the antitumor activity against P388 lymphocytic leukemia in mice;T/C=days test animal live/days control animals live x100). The format is functional. In short, it runs like this:
as §1

Bounds are passed on as bounds.

Molecule `CCCCOC(=O)N[C@H]1CCc2cc(OC)c(OC)c(OC)c2-c2ccc(SC)c(=O)cc21` showed an MED in the data set listed under Mus musculus [1] of under 3. Further, in the data set filed under Mus musculus [2], the T/C stood at 142. Besides, the LD50 in data set [3] amounted to 81 mg/kg. The molecule also gave a Dose in the data set listed under Mus musculus [4] of 3 mg/kg.

As for `CN[C@H]1CCc2cc(OC)c(OC)c(OC)c2-c2ccc(SC)c(=O)cc21`, the MED in the data set listed under Mus musculus [1] is recorded as 50. For the same molecule, the T/C in the data set listed under Mus musculus [2] came to 131. The molecule further came in with a Binding in the data set on Mus musculus [5] of over 100 mg/kg. This molecule also had a Dose in the data set listed under Mus musculus [4] of 100 mg/kg.

Take `COc1cc2c(c(OC)c1OC)-c1ccc(SC)c(=O)cc1[C@@H](NC(=O)Oc1ccccc1)CC2`: the MED in the data set filed under Mus musculus [1] was 2.5. The T/C in the data set filed under Mus musculus [6] came to 164. In data set [3], this molecule registered an LD50 of over 50 mg/kg. The Dose in the data set filed under Mus musculus [4] was 5 mg/kg.

`CCOC(=O)N[C@H]1CCc2cc(OC)c(OC)c(OC)c2-c2ccc(SC)c(=O)cc21` showed an MED in the data set listed under Mus musculus [1] of 0.38. In the data set filed under Mus musculus [7], this molecule displayed a T/C of 172. For the same molecule, the Dose in the data set filed under Mus musculus [4] was 1.5 mg/kg.

For `C=COC(=O)N[C@H]1CCc2cc(OC)c(OC)c(OC)c2-c2ccc(SC)c(=O)cc21`, the MED in the data set filed under Mus musculus [1] is reported as 1.5. Further, the T/C in the data set filed under Mus musculus [2] was 152. The LD50 in data set [3] is 87.5 mg/kg. The molecule also had a Dose in the data set listed under Mus musculus [4] of 3 mg/kg.

`COc1cc2c(c(OC)c1O)-c1ccc(SC)c(=O)cc1[C@@H](NC(C)=O)CC2` registered an MED in the data set filed under Mus musculus [1] of 2.5. The T/C in the data set listed under Mus musculus [6] turned out to be 148. This molecule also yielded an LD50 in data set [3] of 68.1 mg/kg. In the data set filed under Mus musculus [4], this molecule had a Dose of 10 mg/kg.

For the molecule `CCOCC(=O)N[C@H]1CCc2cc(OC)c(OC)c(OC)c2-c2ccc(SC)c(=O)cc21`, the MED in the data set listed under Mus musculus [1] was determined as 0.38. The molecule also came in with a T/C in the data set filed under Mus musculus [8] of 229. In data set [3], this molecule showed an LD50 of 5.1 mg/kg. For the same molecule, the Dose in the data set filed under Mus musculus [4] worked out at 1.5 mg/kg.

In the data set listed under Mus musculus [1], `COc1c(O)cc2c(c1OC)-c1ccc(SC)c(=O)cc1[C@@H](NC(C)=O)CC2` came in with an MED of 1.25. In addition, in the data set listed under Mus musculus [6], the T/C stood at 194. In the data set filed under Mus musculus [4], this molecule came in with a Dose of 5 mg/kg.

`COc1cc2c(c(OC)c1OC)-c1ccc(SC)c(=O)cc1[C@@H](N(C)C(=O)C(F)(F)F)CC2`: in the data set filed under Mus musculus [1], the MED turned out to be 5. The molecule also had a T/C in the data set filed under Mus musculus [2] of 145. Besides, in data set [3], the LD50 was 18.6 mg/kg. In the data set filed under Mus musculus [4], this molecule returned a Dose of 10 mg/kg.

For the molecule `COc1cc2c(c(OC)c1OC)-c1ccc(SC)c(=O)cc1[C@@H](NC=O)CC2`, the MED in the data set filed under Mus musculus [1] is under 0.75. For the same molecule, the T/C in the data set listed under Mus musculus [6] is recorded as 171. Moreover, the LD50 in data set [3] turned out to be 58.2 mg/kg. In the data set filed under Mus musculus [4], this molecule came in with a Dose of 0.75 mg/kg.

In the data set filed under Mus musculus [1], `COc1cc2c(c(OC)c1OC)-c1ccc(SC)c(=O)cc1[C@@H](NC(=O)c1ccccc1)CC2` gave an MED of under 2.5. In the data set filed under Mus musculus [2], this molecule showed a T/C of 155. Besides, in data set [3], the LD50 is 40 mg/kg. This molecule also returned a Dose in the data set listed under Mus musculus [4] of 2.5 mg/kg.

Regarding `COc1cc2c(c(OC)c1OC)-c1ccc(SC)c(=O)cc1[C@@H](NC(=O)C(F)(F)F)CC2`, the MED in the data set filed under Mus musculus [1] turned out to be 0.32. In the data set listed under Mus musculus [6], this molecule gave a T/C of 148. The molecule further came in with an LD50 in data set [3] of 0.9 mg/kg. Besides, in the data set listed under Mus musculus [4], the Dose came to 0.62 mg/kg.

For the molecule `CCCC(=O)N[C@H]1CCc2cc(OC)c(OC)c(OC)c2-c2ccc(SC)c(=O)cc21`, in the data set listed under Mus musculus [1], the MED came to 0.19. In the data set filed under Mus musculus [6], this molecule registered a T/C of 231. The same molecule came in with a Dose in the data set listed under Mus musculus [4] of 1.5 mg/kg.

On to `COc1cc2c(c(OC)c1OC)-c1ccc(OC)c(=O)cc1[C@@H](NC(C)=O)CC2` [COLCHICINE], for which, in the data set filed under Mus musculus [1], the MED is reported as 0.06. Further, the T/C in the data set listed under Mus musculus [6] was 245. This molecule gave a Dose in the data set filed under Mus musculus [4] of 0.5 mg/kg.

In turn, `COc1cc2c(c(OC)c1OC)-c1ccc(SC)c(=O)cc1[C@@H](NC(C)=O)CC2` [THIOCOLCHICINE] came in with an MED in the data set filed under Mus musculus [1] of 0.05. The same molecule returned a T/C in the data set filed under Mus musculus [6] of 193. Besides, in the data set filed under Mus musculus [4], the Dose came to 0.18 mg/kg.

The record behind these values is ChEMBL document CHEMBL1123028, “Synthesis and biological effects of novel thiocolchicines. 3. Evaluation of N-acyldeacetylthiocolchicines, N-(alkoxycarbonyl) deacetylthiocolchicines, and O-ethyldemethylthiocolchicines. New synthesis of thiodemecolcine and antileukemic effects of 2-demethyl- and 3-demethylthiocolchicine” (J Med Chem, 1985).
